The term Inhibition denotes the share of the control response that was lost under treatment.

The subject of assay [1] is Rattus norvegicus. Briefly: Androgenic activity in castrated immature Sprague-Dawley rat assessed as ventral prostate weight stimulation at 2 mg/day, po by Hersherberger assay. It is filed as functional, Prostate gland. In short, it runs like this: (§1)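 Castrated immature male rats were given oral doses once daily for 5 days in 20% cyclodextrin vehicle, n = 3 per group. Ventral prostate weight was normalized to the vehicle control. Percent stimulation was scaled with the vehicle group set to 0% and the testosterone-alone group set to 100%.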

For assay [2], the species on record is Rattus norvegicus. Briefly: Inhibition of testosterone-enhanced ventral prostate weight in castrated immature Sprague-Dawley rat. The assay is classed as functional, Prostate gland. Also noted: concentration or dose not given beside the values. The method, boiled down:
(§2)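 This was an antagonist mode in castrated immature male rats. Animals were dosed orally once daily for 5 days at 2 mg/day in 20% cyclodextrin, together with testosterone propionate 0.1 mg/day (about 1.3 mg/kg) subcutaneously in sesame oil, n = 3 per group. Percent inhibition of prostate weight was scaled with the vehicle group set to 100% and the testosterone-alone group set to 0%.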

The test system of assay [3] is Rattus norvegicus. Briefly: Anabolic activity assessed as stimulation of levator ani muscle weight in castrated immature Sprague-Dawley rat at 2 mg/day, po by Hersherberger assay.
Assay [4] has as its system Rattus norvegicus. Briefly: Anabolic activity assessed as stimulation of levator ani muscle weight in sc dosed castrated immature Sprague-Dawley rat by Hersherberger assay. It is filed as functional. The conditions noted are these: in the assay text read “po dosed” for “sc dosed”. The method, boiled down: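 Castrated immature male rats received testosterone propionate by subcutaneous injection at the nape of the neck, 5 mg/kg in sesame oil. Levator ani weight was measured as percent stimulation, with the vehicle control set to 0% and the testosterone-alone group set to 100%.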

For assay [5], the species on record is Rattus norvegicus. Briefly: Androgenic activity in castrated immature Sprague-Dawley rat assessed as ventral prostate weight stimulation at 3 mg/ day by Hersherberger assay. The assay is classed as functional, Prostate gland. The method, boiled down: as §1
Assay [6] deals with Rattus norvegicus. Briefly: Inhibition of ventral prostate weight in castrated immature Sprague-Dawley rat at 2 mg/day, po. It is filed as functional, Prostate gland. Also noted: scale not given: the % may be the effect or the level left. The method, boiled down:
as §2

The subject of assay [7] is Rattus norvegicus. Briefly: Anabolic activity assessed as stimulation of levator ani muscle weight in castrated immature Sprague-Dawley rat at 5 mg/day, sc by Hersherberger assay. It is filed as functional. In short, it runs like this: (§3)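 Castrated immature male rats; agent given subcutaneously by injection at the nape of the neck in sesame oil. Compounds in the same table were dosed once daily for 5 days with N = 3/group. Tissue weight is expressed as percent stimulation, with the vehicle-treated control set to 0% and the testosterone-alone control set to 100%.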

In assay [8] the test system is Rattus norvegicus. Briefly: Androgenic activity in castrated immature Sprague-Dawley rat assessed as ventral prostate weight stimulation at 5 mg/day, sc by Hersherberger assay. The assay is classed as functional, Prostate gland. In short, it runs like this:
as §3

In the case of `CCN/C(=N\c1ccc(C#N)c(C(F)(F)F)c1)C1(C)CC(C(F)(F)F)=NN1` (centres undefined), the Activity with Rattus norvegicus [1] is given as less than 10%; in the assay on Rattus norvegicus [3], 50%. Besides, in the assay listed under Rattus norvegicus [2], the Inhibition came out at 18%.
The matching figures for `CC1(/C(=N/c2ccc(C#N)c(C(F)(F)F)c2)NS(C)(=O)=O)CC(C(F)(F)F)=NN1` (centres undefined): less than 10%, less than 10% and less than 10%.
For `C[C@@]12CC(C(F)(F)F)=NN1C(N)=N/C2=N\c1ccc(C#N)c(C(F)(F)F)c1`, the Inhibition in the assay listed under Rattus norvegicus [2] is less than 10%. For the same molecule, the ED50 with Rattus norvegicus [4] came to 0.85 mg/day. For the same molecule, the Activity came out at 29% in the assay listed under Rattus norvegicus [5] and 72% in the assay with Rattus norvegicus [3].
As to `CC12CC(c3c(F)c(F)c(F)c(F)c3F)=NN1C(N)=N/C2=N\c1ccc(C#N)c(C(F)(F)F)c1` (centres undefined), the figures for the Activity in the assay on Rattus norvegicus [1] and in the assay with Rattus norvegicus [3] were less than 10% and 21%, respectively. In addition, in the assay listed under Rattus norvegicus [2], the Inhibition was less than 10%.
For `CCN(CC)/C(=N\c1ccc(C#N)c(C(F)(F)F)c1)C1(C)CC(C(F)(F)F)=NN1` (centres undefined), the Activity in the assay on Rattus norvegicus [1] amounted to 22%; in the assay on Rattus norvegicus [3], 32%. The Inhibition in the assay listed under Rattus norvegicus [2] was less than 10%.
The matching figures for `CC1(/C(N)=N/c2ccc(C#N)c(C(F)(F)F)c2)CC(C(F)(F)F)=NN1` (centres undefined): 39%, 76% and 20%.
As for `CN/C(=N\c1ccc(C#N)c(C(F)(F)F)c1)C1(C)CC(C(F)(F)F)=NN1` (centres undefined), the results for the Activity in the assay on Rattus norvegicus [6] and with Rattus norvegicus [3] were 15% and 17%, respectively. For the same molecule, the Inhibition in the assay listed under Rattus norvegicus [2] is reported as 15%.
With `CCOC(=O)C1=NN2C(N)=N/C(=N\c3ccc(C#N)c(C(F)(F)F)c3)C2(C)C1` (centres undefined), the Activity in the assay on Rattus norvegicus [1] and in the assay with Rattus norvegicus [3] was less than 10% in each case. For the same molecule, the Inhibition in the assay listed under Rattus norvegicus [2] is reported as less than 10%.
For `CCC12CC(C(F)(F)F)=NN1C(N)=N/C2=N\c1ccc(C#N)c(C(F)(F)F)c1` (centres undefined), the Activity in the assay with Rattus norvegicus [1] is reported as less than 10%; with Rattus norvegicus [3], 16%. Also, the Inhibition in the assay filed under Rattus norvegicus [2] is listed as less than 10%.
`CC12CC(C(F)(F)F)=NN1C(NC(=O)C(F)(F)F)=N/C2=N\c1ccc(C#N)c(C(F)(F)F)c1` (centres undefined): the Activity in the assay with Rattus norvegicus [1] is recorded as 55%; with Rattus norvegicus [3] it was 61%. Further, in the assay listed under Rattus norvegicus [2], the Inhibition turned out to be 31%.
The matching figures for `CC12CC(C(F)(F)F)=NN1C(N)=N/C2=N\c1ccc(Cl)c(Cl)c1` (centres undefined): less than 10%, less than 10% and 31%.
The matching figures for `CC12CC(C(F)(F)F)=NN1C(N)=N/C2=N\c1ccc(Br)c(C(F)(F)F)c1` (centres undefined): less than 10%, less than 10% and less than 10%.
As for `CC12CC(C(F)(F)F)=NN1C(N)=N/C2=N\c1ccc([N+](=O)[O-])c(C(F)(F)F)c1` (centres undefined), the Activity in the assay with Rattus norvegicus [1] and with Rattus norvegicus [3] was less than 10% each time. Also, the Inhibition in the assay listed under Rattus norvegicus [2] is given as less than 10%.
Take `CC12CC(C(F)(F)F)=NN1C(=N)O/C2=N\c1ccc(C#N)c(C(F)(F)F)c1` (centres undefined): the Activity in the assay with Rattus norvegicus [1] came out at 55%; in the assay with Rattus norvegicus [3], 29%.
For `CON/C(=N\c1ccc(C#N)c(C(F)(F)F)c1)C1(C)CC(C(F)(F)F)=NN1` (centres undefined), the Activity is 14% in the assay with Rattus norvegicus [1] and 23% with Rattus norvegicus [3]. The Inhibition in the assay listed under Rattus norvegicus [2] is reported as less than 10%.
As for `CC1(/C(=N/c2ccc(C#N)c(C(F)(F)F)c2)NO)CC(C(F)(F)F)=NN1` (centres undefined), the Activity in the assay with Rattus norvegicus [1] and in the assay on Rattus norvegicus [3] was less than 10% in each case. Moreover, the Inhibition in the assay listed under Rattus norvegicus [2] is recorded as less than 10%.
With `CC12CC=NN1C(N)=N/C2=N\c1ccc(C#N)c(C(F)(F)F)c1` (centres undefined), the Activity in the assay on Rattus norvegicus [1] and in the assay with Rattus norvegicus [3] was less than 10% in each case. In addition, in the assay listed under Rattus norvegicus [2], the Inhibition is less than 10%.
With `C[C@]12CC(C(F)(F)F)=NN1C(N)=N/C2=N\c1ccc(C#N)c(C(F)(F)F)c1`, the Inhibition in the assay listed under Rattus norvegicus [2] is on record as 30%. In addition, the ED50 with Rattus norvegicus [4] came out at 0.07 mg/day. Also, the results for the Activity in the assay filed under Rattus norvegicus [5] and with Rattus norvegicus [3] were 36% and 91%, respectively.
Turning to `CCc1c(/N=C2\N=C(N)N3N=C(C(F)(F)F)CC23C)ccc(C#N)c1C(F)(F)F` (centres undefined), the Activity is reported as less than 10% in the assay with Rattus norvegicus [1] and 19% with Rattus norvegicus [3]. Also, the Inhibition in the assay listed under Rattus norvegicus [2] is recorded as less than 10%.
Take `CC1(/C(=N/c2ccc(C#N)c(C(F)(F)F)c2)N2CCCC2)CC(C(F)(F)F)=NN1` (centres undefined): the Activity with Rattus norvegicus [1] and in the assay with Rattus norvegicus [3] was less than 10% throughout. Further, the Inhibition in the assay filed under Rattus norvegicus [2] is less than 10%.
Turning to `C[C@](O)(CS(=O)(=O)c1ccc(F)cc1)C(=O)Nc1ccc(C#N)c(C(F)(F)F)c1` [(R)-BICALUTAMIDE], the Inhibition in the assay listed under Rattus norvegicus [2] is listed as 70%.
Turning to `CCC(=O)O[C@H]1CC[C@H]2[C@@H]3CCC4=CC(=O)CC[C@]4(C)[C@H]3CC[C@]12C` [TESTOSTERONE PROPIONATE], the Activity in the assay with Rattus norvegicus [7] and with Rattus norvegicus [8] was 100% in each case.

The record behind these values is ChEMBL document CHEMBL1146274, “Serendipitous discovery of novel imidazolopyrazole scaffold as selective androgen receptor modulators” (2007).
